pEC50: −log10 of the molar value. Active and inactive are the calls of the source. The rule behind the calls is not given here.
Assays:
[1] = target: T1, G-protein coupled bile acid receptor 1 (Homo sapiens, UniProt Q8TDU6); assay: Agonist activity at human TGR5 expressed in HEK293 cells assessed CRE-induced luciferase activity after 5.5 hrs by reporter gene assay; format: functional, cell-based
T1 sequence (Q8TDU6 whole entry): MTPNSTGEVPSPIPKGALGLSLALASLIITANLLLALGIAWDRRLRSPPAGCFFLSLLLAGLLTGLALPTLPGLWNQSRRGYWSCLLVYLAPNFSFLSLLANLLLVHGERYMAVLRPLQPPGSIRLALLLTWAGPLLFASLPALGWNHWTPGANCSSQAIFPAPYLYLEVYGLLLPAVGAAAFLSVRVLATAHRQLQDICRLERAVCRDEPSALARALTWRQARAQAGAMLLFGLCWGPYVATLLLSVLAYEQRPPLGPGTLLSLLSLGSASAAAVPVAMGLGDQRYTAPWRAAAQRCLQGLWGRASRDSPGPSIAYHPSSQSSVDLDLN

[2] = target: T2, G-protein coupled bile acid receptor 1 (Mus musculus) (UniProt Q80SS6); assay: Agonist activity at mouse TGR5 expressed in HEK293 cells assessed CRE-induced luciferase activity after 5.5 hrs by reporter gene assay relative to control; format: functional, cell-based; design: concentration or dose not given beside the values
T2 sequence (whole entry): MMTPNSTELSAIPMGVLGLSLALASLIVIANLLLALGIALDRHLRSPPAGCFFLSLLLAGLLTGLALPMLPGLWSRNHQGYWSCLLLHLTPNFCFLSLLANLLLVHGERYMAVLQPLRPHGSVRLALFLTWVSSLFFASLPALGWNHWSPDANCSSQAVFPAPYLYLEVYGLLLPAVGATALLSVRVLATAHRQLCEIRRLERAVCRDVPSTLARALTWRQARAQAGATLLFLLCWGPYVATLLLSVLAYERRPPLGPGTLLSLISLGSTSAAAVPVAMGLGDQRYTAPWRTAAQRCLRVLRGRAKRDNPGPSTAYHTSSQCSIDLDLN
How it was run: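 HEK293 cells were stably transfected with a human or mouse TGR5 expression plasmid plus a CRE-driven luciferase reporter (pGL4.29). Cells were seeded and incubated overnight in DMEM with 10% FBS at 37 °C in 5% CO2, then exposed in fresh medium to a range of test concentrations. Luciferase read-out. Max effect % was scaled from DMSO vehicle (0%) to the INT-777 reference (100%). EC50 was taken from at least two independent experiments at eight concentrations each, mean ± SD.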

[3] = target: T3, G-protein coupled bile acid receptor 1 (Mus musculus, UniProt Q80SS6); assay: Agonist activity at mouse TGR5 expressed in HEK293 cells assessed CRE-induced luciferase activity after 5.5 hrs by reporter gene assay; format: functional, cell-based
T3 sequence (Q80SS6 whole entry): T2 sequence (whole entry)
How it was run: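 HEK293 cells were stably transfected with a human or mouse TGR5 expression plasmid plus a CRE-driven luciferase reporter (pGL4.29). Cells were seeded and incubated overnight in DMEM with 10% FBS at 37 °C in 5% CO2, then exposed in fresh medium to a range of test concentrations. Luciferase read-out. EC50 was taken from at least two independent experiments at eight concentrations each, mean ± SD.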

[4] = target: T4, G-protein coupled bile acid receptor 1 (Homo sapiens) (UniProt Q8TDU6); assay: Agonist activity at human TGR5 expressed in HEK293 cells assessed CRE-induced luciferase activity at 10 uM after 5.5 hrs by reporter gene assay; format: functional, cell-based
T4 sequence (whole entry): T1 sequence (Q8TDU6 whole entry)

[5] = Half life in Sprague-Dawley rat at 5 mg/kg, po; format: ADME, organism-based; design: dose 5 mg/kg, route oral; settings: in vivo
How it was run: (§1)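 Male SD rats, n = 6 per group, dosed orally at 5 mg/kg as a 0.25% CMC-Na formulation. PK parameters were derived by non-compartmental analysis and are reported as mean ± SD.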

[6] = Clearance in Sprague-Dawley rat at 5 mg/kg, po; format: ADME, organism-based; design: dose 5 mg/kg, route oral; settings: in vivo; how it was run: as §1
[7] = MRT (0 to infinity) in Sprague-Dawley rat at 5 mg/kg, po; format: ADME, organism-based; design: dose 5 mg/kg, route oral; settings: in vivo; how it was run: as §1
[8] = MRT (0 to t) in Sprague-Dawley rat at 5 mg/kg, po; format: ADME, organism-based; design: dose 5 mg/kg, route oral; settings: in vivo; how it was run: as §1
[9] = AUC (0 to infinity) in Sprague-Dawley rat at 5 mg/kg, po; format: ADME, organism-based; design: dose 5 mg/kg, route oral, time infinity; settings: plasma; how it was run: as §1
[10] = AUC (0 to t) in Sprague-Dawley rat at 5 mg/kg, po; format: ADME, organism-based; design: dose 5 mg/kg, route oral; settings: plasma; how it was run: as §1
[11] = Cmax in Sprague-Dawley rat at 5 mg/kg, po; format: ADME, organism-based; design: dose 5 mg/kg, route oral; settings: in vivo; how it was run: as §1
[12] = Tmax in Sprague-Dawley rat at 5 mg/kg, po; format: ADME, organism-based; design: dose 5 mg/kg, route oral; settings: in vivo; how it was run: as §1
[13] = tested on: Mus musculus; assay: Antidiabetic activity in oral glucose loaded ICR mouse assessed as reduction of blood glucose AUC (0 to 120 mins) at 50 mg/kg, po; format: functional, organism-based; design: dose 50 mg/kg
How it was run: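 Male ICR mice were fasted overnight and dosed orally at 50 mg/kg in 0.25% CMC vehicle (n = 7–8 per group), 30 min before an oral glucose load of 4 g/kg. Tail-clip blood glucose was measured before dosing and at 0, 15, 30, 60 and 120 min after the load. AUC0–120 min was calculated by the trapezoidal rule using each animal's 0-min glucose as its baseline.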

[14] = tested on: Mus musculus; assay: Toxicity in oral glucose loaded ICR mouse assessed as effect on size of the gallbladder at 50 mg/kg, po; format: organism-based; design: dose 50 mg/kg, route oral; settings: in vivo
How it was run: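 Male ICR mice from the OGTT (oral dose 50 mg/kg in 0.25% CMC, n = 7–8 per group) were re-fed for 2 h after the test. The gallbladders were then ligated and removed. Gallbladder size was measured by vernier caliper. Bile weight was taken as the gross weight of gallbladder with bile minus the net gallbladder weight.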

SMILES	pEC50 [1]	Activity [2] [%]	pEC50 [3]	also measured
O=C(c1ccncc1)N(Cc1cc(C(F)(F)F)cc(C(F)(F)F)c1)Cc1cnccc1-c1ccccc1	5.39	–	–	–
FC(F)(F)c1cc(CNCc2cnccc2-c2ccccc2)cc(C(F)(F)F)c1	6.24	–	–	–
O=C(c1ccccc1)N(Cc1cnccc1-c1ccccc1F)S(=O)(=O)c1cc(C(F)(F)F)cc(C(F)(F)F)c1	7.51	144	6.07	–
O=C(c1ccsc1)N(Cc1cnccc1-c1ccccc1F)S(=O)(=O)c1cc(C(F)(F)F)cc(C(F)(F)F)c1	7.28	146	5.96	–
CCC(=O)N(Cc1cc(C(F)(F)F)cc(C(F)(F)F)c1)Cc1cnccc1-c1ccccc1	5.90	–	–	–
CCC(c1cc(C(F)(F)F)cc(C(F)(F)F)c1)N(Cc1cnccc1-c1ccccc1)C(=O)c1ccco1 (racemic)	5.91	–	–	–
O=C(c1ccc(Cl)cc1)N(Cc1cc(C(F)(F)F)cc(C(F)(F)F)c1)Cc1cnccc1-c1ccccc1	5.13	–	–	–
Fc1ccccc1-c1ccncc1CNCc1cc(C(F)(F)F)cc(C(F)(F)F)c1	6.34	–	–	–
COC(=O)C(NCc1cnccc1-c1ccccc1F)c1cc(C(F)(F)F)cc(C(F)(F)F)c1 (stereo unspecified)	6.36	–	–	–
N#CC(c1cc(C(F)(F)F)cc(C(F)(F)F)c1)N(Cc1ccco1)Cc1cnccc1-c1ccccc1F (racemic)	6.05	–	–	–
O=S(=O)(NCc1c(-c2ccccc2F)ccnc1-c1ccccc1)c1cc(C(F)(F)F)cc(C(F)(F)F)c1	–	–	–	Activity [4]: 18%
CCC(NCc1cnccc1-c1ccccc1F)c1cc(C(F)(F)F)cc(C(F)(F)F)c1 (racemic)	6.42	–	–	–
CCOc1nccc(-c2ccccc2F)c1CNS(=O)(=O)c1cc(C(F)(F)F)cc(C(F)(F)F)c1	–	–	–	Activity [4]: 18%
O=C(c1ccsc1)N(Cc1cc(C(F)(F)F)cc(C(F)(F)F)c1)Cc1cnccc1-c1ccccc1	6.92	111	6.64	–
O=C(NCc1cnccc1-c1ccccc1F)c1cc(C(F)(F)F)cc(C(F)(F)F)c1	–	–	–	Activity [4]: 46%
O=S(=O)(c1cc(C(F)(F)F)cc(C(F)(F)F)c1)N(Cc1ccccc1)Cc1cnccc1-c1ccccc1F	5.68	–	–	–
O=S(=O)(NCc1cnccc1-c1ccccc1F)c1cc(C(F)(F)F)cc(C(F)(F)F)c1	7.20	148	6.09	–
O=C(c1ccco1)N(Cc1cnccc1-c1ccccc1F)S(=O)(=O)c1cc(C(F)(F)F)cc(C(F)(F)F)c1	7.49	139	6.04	–
CC(NCc1cnccc1-c1ccccc1F)c1cc(C(F)(F)F)cc(C(F)(F)F)c1 (racemic)	6.69	117	5.69	–

SMILES	pEC50 [1]	Activity [2] [%]	pEC50 [3]	also measured
CCCN(Cc1cnccc1-c1ccccc1F)C(C#N)c1cc(C(F)(F)F)cc(C(F)(F)F)c1 (racemic)	6.33	–	–	–
N#CC(NCc1cnccc1-c1ccccc1)c1cc(C(F)(F)F)cc(C(F)(F)F)c1 (racemic)	7.21	120	6.43	–
O=C(c1ccccc1)N(Cc1cc(C(F)(F)F)cc(C(F)(F)F)c1)Cc1cnccc1-c1ccccc1	6.46	–	–	–
CC(=O)N(Cc1cc(C(F)(F)F)cc(C(F)(F)F)c1)Cc1cnccc1-c1ccccc1	6.04	–	–	–
O=C1COc2nccc(-c3ccccc3F)c2CN1Cc1cc(C(F)(F)F)cc(C(F)(F)F)c1	–	130	–	–
O=C(c1cccs1)N(Cc1cc(C(F)(F)F)cc(C(F)(F)F)c1)Cc1cnccc1-c1ccccc1	6.59	127	6.52	–
O=C(c1ccco1)N(Cc1cc(C(F)(F)F)cc(C(F)(F)F)c1)Cc1cnccc1-c1ccccc1F	6.30	–	–	–
O=C(O)C(NCc1cnccc1-c1ccccc1F)c1cc(C(F)(F)F)cc(C(F)(F)F)c1 (stereo unspecified)	–	–	–	Activity [4]: 16%
CC(c1cc(C(F)(F)F)cc(C(F)(F)F)c1)N(Cc1cnccc1-c1ccccc1)C(=O)c1ccco1 (racemic)	6.51	119	5.93	–
O=S(=O)(NCc1c(-c2ccccc2F)ccnc1Cl)c1cc(C(F)(F)F)cc(C(F)(F)F)c1	6.39	–	–	–
O=C(c1ccco1)N(Cc1cc(C(F)(F)F)cc(C(F)(F)F)c1)Cc1cnccc1-c1ccccc1	6.33	–	–	–
O=S(=O)(NCc1cnccc1-c1c(F)cccc1F)c1cc(C(F)(F)F)cc(C(F)(F)F)c1	7.21	123	6.26	–
O=C(c1ccoc1)N(Cc1cc(C(F)(F)F)cc(C(F)(F)F)c1)Cc1cnccc1-c1ccccc1	6.49	–	–	–
NCc1cnccc1-c1ccccc1F	–	–	–	Activity [4]: 1%
CC[C@H]1[C@@H](O)[C@@H]2[C@H](C[C@H](O)[C@]3(C)[C@@H]([C@H](C)C[C@H](C)C(=O)O)CC[C@@H]23)[C@@]2(C)CC[C@@H](O)C[C@@H]12	–	100	–	–
N#CC(NCc1cnccc1-c1c(F)cccc1F)c1cc(C(F)(F)F)cc(C(F)(F)F)c1 (racemic)	7.29	123	7.00	–
N#CC(NCc1cnccc1-c1ccccc1F)c1cc(C(F)(F)F)cc(C(F)(F)F)c1 (racemic)	7.46	121	6.82	half-life [5]: 2.3 h; CL/F [6]: 1520 mL/min/kg; MRT inf [7]: 3.6 h; MRT last [8]: 2.6 h; AUC(0-inf) [9]: 55 ng·h/mL; AUC(0-t) [10]: 49.1 ng·h/mL; Cmax [11]: 16.3 ng/mL; Tmax [12]: 1.9 h; Activity [13]: inactive; Activity [14]: Non-toxic
O=C(C1CCCCC1)N(Cc1cc(C(F)(F)F)cc(C(F)(F)F)c1)Cc1cnccc1-c1ccccc1	–	–	–	Activity [4]: 19%

— ChEMBL document CHEMBL2434932, “Design, synthesis and biological evaluation of a novel class of potent TGR5 agonists based on a 4-phenyl pyridine scaffold” (Eur J Med Chem, 2013)
